≈ marks a conversion by molar mass, not a printed value.
Experiments:
[1] = tested on: L6; assay: Cytotoxicity against rat L6 cells after 72 hrs by resazurin assay; format: cell-based; details: L6, 72 h
Method in brief: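 L6 rat skeletal myoblasts, 4×10^4 cells/well in RPMI 1640 with 10% FBS and L-glutamine; seven 3-fold serial dilutions, 90 to 0.123 µg/mL; 72 h; microscopic check of controls and sterility; resazurin added, 2 h further; fluorescence read at ex 536/em 588 nm.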

[2] = tested on: Leishmania donovani; assay: Leishmanicidal activity against Leishmania donovani MHOM/ET/67/L82 amastigote forms after 72 hrs by resazurin assay; format: functional, organism-based; details: MHOM/ET/67/L82, 72 h
[3] = tested on: Trypanosoma brucei rhodesiense; assay: Trypanocidal activity against Trypanosoma brucei rhodesiense STIB 900 bloodstream forms after 72 hrs by resazurin assay; format: functional, organism-based; details: STIB 900, 72 h
Method in brief: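 Bloodstream forms, 10^4/well, in MEM with 25 mM HEPES, extra glucose, non-essential amino acids, 0.2 mM 2-mercaptoethanol, 1 mM pyruvate, 15% heat-inactivated horse serum; seven 3-fold dilutions 90 to 0.123 µg/mL; 37 °C, 5% CO2, 72 h; resazurin 2–4 h more; fluorescence ex 536/em 588 nm; melarsoprol standard.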

[4] = tested on: Plasmodium falciparum; assay: Antimalarial activity against chloquine- and pyrimethamine-resistant Plasmodium falciparum K1 erythrocytic stage assessed as inhibition of [3H]hypoxanthine incorporation after 48 hrs by liquid scintillation counting; format: functional, organism-based
Method in brief: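 Erythrocytic-stage cultures in hypoxanthine-free RPMI 1640 with 5% Albumax, exposed to serial drug dilutions at 37 °C under reduced oxygen for 48 h. 0.5 μCi [3H]-hypoxanthine per well was then added for a further 24 h. Cells were harvested onto glass-fibre filters and counted as CPM, expressed as % of untreated controls. IC50 was read from dose–response curves. Chloroquine was the reference.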

[5] = tested on: Trypanosoma cruzi; assay: Trypanocidal activity against trypomastigote Trypanosoma cruzi Tulahuen C2C4 infected in L6 cells after 96 hrs by beta-galactosidase reporter gene assay; format: functional, organism-based; details: Tulahuen C2C4, L6, 96 h

Row | Structure (SMILES) | IC50 [1] | IC50 [2] | IC50 [3] | IC50 [4] | IC50 [5]
1 | O=C1[C@H]2N=NN(Cc3nc(-c4ccccc4)no3)[C@H]2C(=O)N1c1ccccc1 | 47.3 µg/mL (≈ 126 µM) | 1.6 µg/mL (≈ 4.27 µM) | 7 µg/mL (≈ 18.7 µM) | 22.6 µg/mL (≈ 60.4 µM) | 46.1 µg/mL (≈ 123 µM)
2 | O=C1[C@H]2N=NN(Cc3nc(-c4ccc(Cl)cc4)no3)[C@H]2C(=O)N1c1ccccc1 | 49.5 µg/mL (≈ 121 µM) | 3.2 µg/mL (≈ 7.83 µM) | 17.2 µg/mL (≈ 42.1 µM) | 24.9 µg/mL (≈ 60.9 µM) | 49 µg/mL (≈ 120 µM)
3 | O=C1[C@H]2N=NN(Cc3nc(-c4ccc(Br)cc4)no3)[C@H]2C(=O)N1c1ccccc1 | 58.6 µg/mL (≈ 129 µM) | 3.5 µg/mL (≈ 7.72 µM) | 18.2 µg/mL (≈ 40.2 µM) | 26.9 µg/mL (≈ 59.3 µM) | 54.9 µg/mL (≈ 121 µM)
4 | O=C1[C@H]2N=NN(Cc3nc(-c4ccc(F)cc4)no3)[C@H]2C(=O)N1c1ccccc1 | > 100 µg/mL | 4.1 µg/mL (≈ 10.4 µM) | 12.3 µg/mL (≈ 31.3 µM) | 23.6 µg/mL (≈ 60.2 µM) | 62.4 µg/mL (≈ 159 µM)
5 | Cc1ccc(-c2noc(CN3N=N[C@@H]4C(=O)N(c5ccccc5)C(=O)[C@@H]43)n2)cc1 | 15.2 µg/mL (≈ 39.1 µM) | 2.2 µg/mL (≈ 5.66 µM) | 8.4 µg/mL (≈ 21.6 µM) | 13.2 µg/mL (≈ 34 µM) | 38.9 µg/mL (≈ 100 µM)
6 | O=C1[C@H]2N=NN(Cc3nc(-c4ccc(I)cc4)no3)[C@H]2C(=O)N1c1ccccc1 | 48.6 µg/mL (≈ 97.2 µM) | 3.6 µg/mL (≈ 7.2 µM) | 18.8 µg/mL (≈ 37.6 µM) | 20.4 µg/mL (≈ 40.8 µM) | 47.2 µg/mL (≈ 94.4 µM)
7 | O=C1[C@H]2N=NN(Cc3nc(-c4ccc([N+](=O)[O-])cc4)no3)[C@H]2C(=O)N1c1ccccc1 | > 100 µg/mL | 2 µg/mL (≈ 4.77 µM) | 8 µg/mL (≈ 19.1 µM) | 14.7 µg/mL (≈ 35.1 µM) | 41.1 µg/mL (≈ 98 µM)
8 | COc1ccc(-c2noc(CN3N=N[C@@H]4C(=O)N(c5ccccc5)C(=O)[C@@H]43)n2)cc1 | > 100 µg/mL | 3.4 µg/mL (≈ 8.41 µM) | 16.9 µg/mL (≈ 41.8 µM) | 17 µg/mL (≈ 42 µM) | 54 µg/mL (≈ 134 µM)
9 | CSc1ccc(-c2noc(CN3N=N[C@@H]4C(=O)N(c5ccccc5)C(=O)[C@@H]43)n2)cc1 | > 100 µg/mL | 3.5 µg/mL (≈ 8.32 µM) | 16.3 µg/mL (≈ 38.8 µM) | 20.6 µg/mL (≈ 49 µM) | 48.5 µg/mL (≈ 115 µM)
10 | O=C1[C@H]2N=NN(Cc3nc(-c4ccc(C(F)(F)F)cc4)no3)[C@H]2C(=O)N1c1ccccc1 | 44.4 µg/mL (≈ 100 µM) | 3.7 µg/mL (≈ 8.36 µM) | 13.9 µg/mL (≈ 31.4 µM) | 15 µg/mL (≈ 33.9 µM) | 51.4 µg/mL (≈ 116 µM)
11 | CN(C)c1ccc(-c2noc(CN3N=N[C@@H]4C(=O)N(c5ccccc5)C(=O)[C@@H]43)n2)cc1 | > 100 µg/mL | 4.5 µg/mL (≈ 10.8 µM) | 13.1 µg/mL (≈ 31.4 µM) | 21 µg/mL (≈ 50.3 µM) | 36.6 µg/mL (≈ 87.7 µM)
12 | O=C(Cn1ccnc1[N+](=O)[O-])NCc1ccccc1 [BENZNIDAZOLE] | – | – | – | – | 0.464 µg/mL (≈ 1.78 µM)
13 | CCCCCCCCCCCCCCCCOP(=O)([O-])OCC[N+](C)(C)C [MILTEFOSINE] | – | 0.171 µg/mL (≈ 0.42 µM) | – | – | –
14 | COc1cc([C@@H]2c3cc4c(cc3[C@H](O)[C@H]3COC(=O)[C@H]23)OCO4)cc(OC)c1OC [PODOFILOX] | 0.007 µg/mL (≈ 0.0169 µM) | – | – | – | –

— ChEMBL document CHEMBL1933052, “Synthesis and anti-protozoal activity of novel dihydropyrrolo[3,4-d][1,2,3]triazoles” (Eur J Med Chem, 2012)
